Measured values reported in ChEMBL document CHEMBL5653631, “A Potent and Selective ULK1 Inhibitor Suppresses Autophagy and Sensitizes Cancer Cells to Nutrient Stress” (iScience, 2018).
Values belong to the molecule of their own block, whether it stands above or below them.

How the values were obtained:
[1] = biological target: High affinity nerve growth factor receptor (Homo sapiens) (UniProt P04629); assay: Inhibition of human recombinant TRKA at 500 nM related to control ULK1
[2] = biological target: Calcium/calmodulin-dependent protein kinase kinase 1 (Homo sapiens) (UniProt Q8N5S9); assay: Inhibition of human recombinant CaMKK1 at 15 nM in presence of ATP by radiometric assay relative to control
Sequence of Calcium/calmodulin-dependent protein kinase kinase 1 (Homo sapiens) (Q8N5S9 whole entry, looked up): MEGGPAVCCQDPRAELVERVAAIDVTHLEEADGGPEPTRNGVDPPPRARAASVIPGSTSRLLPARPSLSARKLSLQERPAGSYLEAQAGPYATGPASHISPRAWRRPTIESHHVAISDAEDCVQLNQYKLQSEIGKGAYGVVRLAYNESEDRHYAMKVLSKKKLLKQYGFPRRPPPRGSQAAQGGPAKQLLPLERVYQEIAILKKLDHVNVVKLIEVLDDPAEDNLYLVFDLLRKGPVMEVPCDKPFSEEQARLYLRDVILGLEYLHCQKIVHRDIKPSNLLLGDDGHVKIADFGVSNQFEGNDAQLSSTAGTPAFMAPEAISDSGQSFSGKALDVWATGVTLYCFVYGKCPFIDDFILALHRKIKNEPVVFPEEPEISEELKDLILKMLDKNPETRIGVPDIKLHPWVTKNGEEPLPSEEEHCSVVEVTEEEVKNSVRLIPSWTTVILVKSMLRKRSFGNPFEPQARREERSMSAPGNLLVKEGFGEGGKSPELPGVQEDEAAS

[3] = biological target: Cyclin-dependent kinase-like 3 (Homo sapiens) (UniProt Q8IVW4); assay: Inhibition of human recombinant CDKL3 at 15 nM in presence of ATP by radiometric assay relative to control
Sequence of Cyclin-dependent kinase-like 3 (Homo sapiens) (Q8IVW4 whole entry, looked up): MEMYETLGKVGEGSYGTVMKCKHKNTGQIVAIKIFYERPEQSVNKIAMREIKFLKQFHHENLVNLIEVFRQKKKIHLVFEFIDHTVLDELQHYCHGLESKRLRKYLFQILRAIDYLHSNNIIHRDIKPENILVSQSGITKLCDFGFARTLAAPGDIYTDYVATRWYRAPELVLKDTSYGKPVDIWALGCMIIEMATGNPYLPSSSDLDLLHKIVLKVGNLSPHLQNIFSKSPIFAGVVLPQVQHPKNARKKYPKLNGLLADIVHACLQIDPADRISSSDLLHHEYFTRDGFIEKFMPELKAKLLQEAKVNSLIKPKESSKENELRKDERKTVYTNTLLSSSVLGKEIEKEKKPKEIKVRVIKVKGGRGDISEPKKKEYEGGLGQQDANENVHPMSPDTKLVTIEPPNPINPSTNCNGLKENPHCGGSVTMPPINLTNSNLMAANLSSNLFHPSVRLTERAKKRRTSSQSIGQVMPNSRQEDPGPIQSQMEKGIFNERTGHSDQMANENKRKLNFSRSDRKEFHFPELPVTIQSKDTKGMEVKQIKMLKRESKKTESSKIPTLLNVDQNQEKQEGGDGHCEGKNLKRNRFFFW

[4] = biological target: Ephrin type-A receptor 2 (Homo sapiens) (UniProt P29317); assay: Inhibition of human recombinant EphA2 at 15 nM in presence of ATP by radiometric assay relative to control
[5] = biological target: MAP kinase-activated protein kinase 3 (Homo sapiens) (UniProt Q16644); assay: Inhibition of human recombinant MAPKAPK3 at 15 nM in presence of ATP by radiometric assay relative to control
[6] = biological target: 5'-AMP-activated protein kinase catalytic subunit alpha-1 (Homo sapiens) (UniProt Q13131); assay: Inhibition of human recombinant AMPKa1 at 15 nM related to control ULK1
Sequence of 5'-AMP-activated protein kinase catalytic subunit alpha-1 (Homo sapiens) (Q13131 whole entry, looked up): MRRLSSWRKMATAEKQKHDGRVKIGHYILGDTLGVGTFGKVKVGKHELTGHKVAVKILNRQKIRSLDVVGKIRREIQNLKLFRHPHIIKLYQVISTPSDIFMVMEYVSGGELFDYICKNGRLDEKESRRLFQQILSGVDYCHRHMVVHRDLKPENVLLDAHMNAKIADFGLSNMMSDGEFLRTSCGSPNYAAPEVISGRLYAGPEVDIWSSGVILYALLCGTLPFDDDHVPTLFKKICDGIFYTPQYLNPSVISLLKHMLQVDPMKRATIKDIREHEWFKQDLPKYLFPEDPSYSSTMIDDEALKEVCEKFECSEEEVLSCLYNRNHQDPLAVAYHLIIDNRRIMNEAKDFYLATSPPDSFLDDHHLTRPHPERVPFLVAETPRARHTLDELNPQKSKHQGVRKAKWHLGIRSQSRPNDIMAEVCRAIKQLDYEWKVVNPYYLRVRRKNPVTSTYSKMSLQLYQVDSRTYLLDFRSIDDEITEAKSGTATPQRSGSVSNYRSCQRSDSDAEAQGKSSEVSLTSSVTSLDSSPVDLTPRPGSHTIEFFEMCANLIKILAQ
Outline: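 Panel of 327 recombinant human kinases, each assayed in vitro by radiometric activity assay in duplicate at a single inhibitor concentration per compound, chosen with reference to its ULK1 inhibition. Activity remaining was expressed as percent of vehicle control, and percent inhibition was calculated as 100 minus percent activity remaining.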

[7] = biological target: Calcium/calmodulin-dependent protein kinase type 1D (Homo sapiens) (UniProt Q8IU85); assay: Inhibition of human recombinant CaMK1d at 15 nM related to control ULK1
Sequence of Calcium/calmodulin-dependent protein kinase type 1D (Homo sapiens) (Q8IU85 whole entry, looked up): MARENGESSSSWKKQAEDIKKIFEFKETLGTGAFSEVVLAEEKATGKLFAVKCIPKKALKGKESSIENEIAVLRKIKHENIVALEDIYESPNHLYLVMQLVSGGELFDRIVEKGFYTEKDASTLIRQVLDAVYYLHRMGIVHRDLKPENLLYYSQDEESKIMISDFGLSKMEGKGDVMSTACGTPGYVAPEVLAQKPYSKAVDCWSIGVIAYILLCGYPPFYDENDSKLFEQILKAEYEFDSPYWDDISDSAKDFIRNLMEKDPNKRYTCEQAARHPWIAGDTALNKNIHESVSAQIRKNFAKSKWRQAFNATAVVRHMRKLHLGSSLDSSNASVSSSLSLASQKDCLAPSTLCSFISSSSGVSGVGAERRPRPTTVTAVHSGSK

[8] = biological target: T1, Protein kinase C epsilon type (Homo sapiens) (UniProt Q02156); assay: Inhibition of human recombinant PKCe at 15 nM related to control ULK1
T1 sequence (whole entry): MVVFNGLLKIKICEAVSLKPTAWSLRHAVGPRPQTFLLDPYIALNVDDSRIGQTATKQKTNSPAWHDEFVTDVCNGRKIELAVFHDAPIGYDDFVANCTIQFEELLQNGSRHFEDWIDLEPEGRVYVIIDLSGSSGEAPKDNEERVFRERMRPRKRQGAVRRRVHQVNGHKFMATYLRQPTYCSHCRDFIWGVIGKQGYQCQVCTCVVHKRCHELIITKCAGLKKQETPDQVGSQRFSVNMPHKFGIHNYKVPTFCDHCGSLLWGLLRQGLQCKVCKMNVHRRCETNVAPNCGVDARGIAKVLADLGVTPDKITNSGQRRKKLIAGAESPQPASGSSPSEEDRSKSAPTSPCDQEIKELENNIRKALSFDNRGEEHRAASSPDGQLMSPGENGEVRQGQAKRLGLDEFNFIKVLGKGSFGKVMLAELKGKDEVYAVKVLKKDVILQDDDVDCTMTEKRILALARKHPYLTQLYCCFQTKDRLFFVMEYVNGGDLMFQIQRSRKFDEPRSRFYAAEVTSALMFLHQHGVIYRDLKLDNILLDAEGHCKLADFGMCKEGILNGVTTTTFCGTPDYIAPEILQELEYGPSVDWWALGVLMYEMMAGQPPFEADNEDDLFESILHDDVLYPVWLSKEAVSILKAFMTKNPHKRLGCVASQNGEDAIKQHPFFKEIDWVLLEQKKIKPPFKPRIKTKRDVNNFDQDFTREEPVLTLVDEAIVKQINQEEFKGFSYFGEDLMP

[9] = biological target: T2, Protein kinase C zeta type (Homo sapiens) (UniProt Q05513); assay: Inhibition of human recombinant PKCz at 15 nM related to control ULK1
T2 sequence (whole entry): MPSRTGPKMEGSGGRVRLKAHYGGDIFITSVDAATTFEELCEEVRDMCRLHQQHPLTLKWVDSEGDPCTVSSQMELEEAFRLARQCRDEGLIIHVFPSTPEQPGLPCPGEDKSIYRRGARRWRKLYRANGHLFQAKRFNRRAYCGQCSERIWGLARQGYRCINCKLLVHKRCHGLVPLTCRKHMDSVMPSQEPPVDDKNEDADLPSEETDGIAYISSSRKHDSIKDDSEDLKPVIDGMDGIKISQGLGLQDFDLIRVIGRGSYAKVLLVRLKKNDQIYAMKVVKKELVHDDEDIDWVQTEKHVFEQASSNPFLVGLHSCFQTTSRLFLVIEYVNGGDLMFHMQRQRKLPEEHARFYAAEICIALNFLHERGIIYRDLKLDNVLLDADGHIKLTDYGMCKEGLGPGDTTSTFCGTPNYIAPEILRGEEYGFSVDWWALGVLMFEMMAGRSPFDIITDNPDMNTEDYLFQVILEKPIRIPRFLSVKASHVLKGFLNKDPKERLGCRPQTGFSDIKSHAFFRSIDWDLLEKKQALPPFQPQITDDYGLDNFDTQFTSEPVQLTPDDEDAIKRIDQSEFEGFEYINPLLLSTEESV

[10] = biological target: T3, Eukaryotic elongation factor 2 kinase (Homo sapiens) (UniProt O00418); assay: Inhibition of human recombinant eEF2K at 40 nM in presence of ATP by radiometric assay relative to control
T3 sequence (whole entry): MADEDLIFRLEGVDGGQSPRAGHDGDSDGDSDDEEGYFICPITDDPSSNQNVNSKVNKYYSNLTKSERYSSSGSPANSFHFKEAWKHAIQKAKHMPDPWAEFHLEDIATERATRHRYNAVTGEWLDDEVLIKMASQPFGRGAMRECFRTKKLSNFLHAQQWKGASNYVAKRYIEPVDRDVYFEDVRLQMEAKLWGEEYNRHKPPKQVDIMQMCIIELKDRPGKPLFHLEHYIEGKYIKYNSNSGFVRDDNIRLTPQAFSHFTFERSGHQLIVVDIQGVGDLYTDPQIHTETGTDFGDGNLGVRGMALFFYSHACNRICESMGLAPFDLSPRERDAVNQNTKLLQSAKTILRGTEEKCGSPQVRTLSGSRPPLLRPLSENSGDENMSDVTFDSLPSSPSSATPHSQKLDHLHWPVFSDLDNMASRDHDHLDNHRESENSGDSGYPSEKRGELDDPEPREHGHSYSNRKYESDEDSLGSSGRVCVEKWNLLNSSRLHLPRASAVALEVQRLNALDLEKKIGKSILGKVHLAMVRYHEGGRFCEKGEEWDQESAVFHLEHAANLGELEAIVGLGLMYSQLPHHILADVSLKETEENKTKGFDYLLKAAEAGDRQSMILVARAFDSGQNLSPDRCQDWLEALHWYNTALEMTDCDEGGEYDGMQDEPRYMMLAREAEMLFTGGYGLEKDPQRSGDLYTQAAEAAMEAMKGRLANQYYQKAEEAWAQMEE

[11] = biological target: Insulin-like growth factor 1 receptor (Homo sapiens) (UniProt P08069); assay: Inhibition of human recombinant IGF1R at 40 nM in presence of ATP by radiometric assay relative to control
Sequence of Insulin-like growth factor 1 receptor (Homo sapiens) (P08069 31-736 limits assumed): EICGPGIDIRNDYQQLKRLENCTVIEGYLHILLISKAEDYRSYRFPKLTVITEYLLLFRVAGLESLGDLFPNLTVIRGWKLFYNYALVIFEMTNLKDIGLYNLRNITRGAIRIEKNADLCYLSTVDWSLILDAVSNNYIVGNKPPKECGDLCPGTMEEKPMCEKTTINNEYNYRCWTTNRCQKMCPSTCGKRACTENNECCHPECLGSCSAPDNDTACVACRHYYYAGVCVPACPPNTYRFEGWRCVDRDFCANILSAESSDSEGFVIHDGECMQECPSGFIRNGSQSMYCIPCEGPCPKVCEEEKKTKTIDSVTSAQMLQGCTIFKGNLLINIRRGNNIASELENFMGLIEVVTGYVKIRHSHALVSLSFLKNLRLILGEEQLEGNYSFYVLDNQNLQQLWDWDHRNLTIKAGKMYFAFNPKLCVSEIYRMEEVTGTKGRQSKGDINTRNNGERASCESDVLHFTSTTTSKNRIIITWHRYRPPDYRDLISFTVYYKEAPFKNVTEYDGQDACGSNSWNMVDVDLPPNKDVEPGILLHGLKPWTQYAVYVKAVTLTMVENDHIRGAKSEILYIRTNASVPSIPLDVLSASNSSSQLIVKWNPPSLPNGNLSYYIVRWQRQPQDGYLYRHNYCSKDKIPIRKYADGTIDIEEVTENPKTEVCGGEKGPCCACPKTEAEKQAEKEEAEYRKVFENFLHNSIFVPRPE
Sequence of Insulin-like growth factor 1 receptor (Homo sapiens) (P08069 741-1367 limits assumed): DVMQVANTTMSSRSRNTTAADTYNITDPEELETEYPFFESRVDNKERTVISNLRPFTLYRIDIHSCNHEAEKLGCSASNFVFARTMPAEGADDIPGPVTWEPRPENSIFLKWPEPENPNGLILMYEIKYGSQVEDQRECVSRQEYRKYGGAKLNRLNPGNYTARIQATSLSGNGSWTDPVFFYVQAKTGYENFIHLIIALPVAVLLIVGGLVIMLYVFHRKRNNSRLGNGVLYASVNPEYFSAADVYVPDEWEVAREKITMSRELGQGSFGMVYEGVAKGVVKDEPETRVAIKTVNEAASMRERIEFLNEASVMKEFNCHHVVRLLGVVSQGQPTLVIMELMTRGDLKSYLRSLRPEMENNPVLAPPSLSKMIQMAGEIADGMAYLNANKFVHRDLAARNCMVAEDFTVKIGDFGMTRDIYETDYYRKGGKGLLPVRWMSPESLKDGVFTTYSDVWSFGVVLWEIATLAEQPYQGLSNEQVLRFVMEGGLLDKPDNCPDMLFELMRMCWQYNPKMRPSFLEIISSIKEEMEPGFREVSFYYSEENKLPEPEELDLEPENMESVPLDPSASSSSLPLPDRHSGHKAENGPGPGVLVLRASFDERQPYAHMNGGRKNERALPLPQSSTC

[12] = biological target: Protein kinase C alpha type (Homo sapiens) (UniProt P17252); assay: Inhibition of human recombinant PKCa at 40 nM related to control ULK1

Sequence of High affinity nerve growth factor receptor (Homo sapiens) (P04629 33-796 limits assumed): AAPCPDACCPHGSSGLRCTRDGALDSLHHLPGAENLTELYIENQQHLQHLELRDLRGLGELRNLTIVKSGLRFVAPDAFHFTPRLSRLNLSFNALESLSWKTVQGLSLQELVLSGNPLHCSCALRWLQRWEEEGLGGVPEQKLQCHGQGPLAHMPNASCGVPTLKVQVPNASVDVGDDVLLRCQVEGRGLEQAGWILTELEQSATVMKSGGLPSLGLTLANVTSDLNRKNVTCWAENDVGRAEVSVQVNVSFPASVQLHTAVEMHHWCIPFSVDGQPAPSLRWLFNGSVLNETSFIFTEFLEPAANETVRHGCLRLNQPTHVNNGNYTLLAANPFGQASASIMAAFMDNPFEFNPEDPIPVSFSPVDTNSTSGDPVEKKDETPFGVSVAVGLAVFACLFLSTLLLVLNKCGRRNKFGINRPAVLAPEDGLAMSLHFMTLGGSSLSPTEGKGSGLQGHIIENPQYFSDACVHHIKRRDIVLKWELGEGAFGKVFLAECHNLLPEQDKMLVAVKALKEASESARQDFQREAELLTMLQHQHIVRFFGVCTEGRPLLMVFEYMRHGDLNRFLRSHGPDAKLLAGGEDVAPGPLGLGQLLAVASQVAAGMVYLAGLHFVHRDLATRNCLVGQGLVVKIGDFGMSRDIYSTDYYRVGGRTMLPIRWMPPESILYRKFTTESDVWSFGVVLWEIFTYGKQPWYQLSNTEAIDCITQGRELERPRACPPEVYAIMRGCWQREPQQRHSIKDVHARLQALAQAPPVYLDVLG

fold change (FC) [1]: 0.7
SMILES: CNC(=O)c1ccccc1Oc1nc(Nc2cc(OC)c(OC)c(OC)c2)ncc1Br

inhibition [2]: 0% | inhibition [3]: 34% | inhibition [4]: 0% | inhibition [5]: 0% | fold change (FC) [6]: 0.66 | fold change (FC) [7]: 0 | fold change (FC) [8]: 0 | fold change (FC) [9]: 0
SMILES: CC(C)[C@H](NC(=O)c1cc(-c2cnn3cc(-c4ccc(OCCN5CCCCC5)cc4)cnc23)cs1)C(F)(F)F

inhibition [10]: 7% | inhibition [11]: 0% | fold change (FC) [12]: 0
SMILES: O=C(N[C@@H](C1CC1)C(F)(F)F)c1cc(-c2cnn3cc(-c4ccc(F)cc4)cnc23)cs1
